The text below walks through data of ChEMBL document CHEMBL2380225, “Chalcones, inhibitors for topoisomerase I and cathepsin B and L, as potential anti-cancer agents” (Bioorg Med Chem Lett, 2013).

Molecules are shown by their SMILES. Bounds are passed on as bounds.

One assay relates to SNU-638. Briefly: Cytotoxicity against human SNU638 cells by MTT assay. The format is functional, cell-based. An outline of the steps:
(§1)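 MTT viability assay on T47D (breast ductal carcinoma) and SNU638 (gastric cancer) human cell lines. IC50 reported as mean ± SD of three separate experiments, each run in triplicate.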
Background: Tetrazolium assays rely on reduction of a dye to a coloured formazan, in cell work by metabolically active cells.

For another assay, the system named is T47D. Briefly: Cytotoxicity against human T47D cells by MTT assay. The format is functional, cell-based. An outline of the steps: as §1
The next assay has as its target Procathepsin L (Homo sapiens, UniProt P07711). Briefly: Inhibition of cathepsin L (unknown origin) using Z-FR-AMC as substrate after 30 mins by fluorescence assay. An outline of the steps:
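Calbiochem cathepsin L (4 nM) was reductively pre-activated for 30 min at 37 °C in 0.1 M NaOAc-HCl, 1 mM EDTA, 0.1% β-mercaptoethanol, pH 5.5. Reaction started with compound plus 20 μM Z-FR-AMC and ran 30 min at room temperature. Fluorescence read at 360 nm excitation / 450 nm emission. IC50 is the mean ± SD of triplicate runs.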

The next assay concerns the target Cathepsin B (Homo sapiens, UniProt P07858). Briefly: Inhibition of cathepsin B (unknown origin) using RR-AMC as substrate after 30 mins by fluorescence assay.
Assay [1] has as its target DNA topoisomerase 2-alpha (Homo sapiens) (UniProt P11388). Briefly: Inhibition of human topoisomerase 2 at 20 uM relative to control. An outline of the steps:
(§2)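 Supercoiled DNA relaxation assay with human topoisomerase I or II (Topogen). Compounds were tested at final 100 and 20 μM. Percent inhibition was derived from the inhibition ratio by image analysis and expressed as the mean of triplicate experiments.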

Assay [2] shares this target. Briefly: Inhibition of human topoisomerase 2 at 100 uM relative to control. An outline of the steps: as §2
Assay [3] concerns the target T1, DNA topoisomerase 1 (Homo sapiens) (UniProt P11387).
T1 sequence (whole entry): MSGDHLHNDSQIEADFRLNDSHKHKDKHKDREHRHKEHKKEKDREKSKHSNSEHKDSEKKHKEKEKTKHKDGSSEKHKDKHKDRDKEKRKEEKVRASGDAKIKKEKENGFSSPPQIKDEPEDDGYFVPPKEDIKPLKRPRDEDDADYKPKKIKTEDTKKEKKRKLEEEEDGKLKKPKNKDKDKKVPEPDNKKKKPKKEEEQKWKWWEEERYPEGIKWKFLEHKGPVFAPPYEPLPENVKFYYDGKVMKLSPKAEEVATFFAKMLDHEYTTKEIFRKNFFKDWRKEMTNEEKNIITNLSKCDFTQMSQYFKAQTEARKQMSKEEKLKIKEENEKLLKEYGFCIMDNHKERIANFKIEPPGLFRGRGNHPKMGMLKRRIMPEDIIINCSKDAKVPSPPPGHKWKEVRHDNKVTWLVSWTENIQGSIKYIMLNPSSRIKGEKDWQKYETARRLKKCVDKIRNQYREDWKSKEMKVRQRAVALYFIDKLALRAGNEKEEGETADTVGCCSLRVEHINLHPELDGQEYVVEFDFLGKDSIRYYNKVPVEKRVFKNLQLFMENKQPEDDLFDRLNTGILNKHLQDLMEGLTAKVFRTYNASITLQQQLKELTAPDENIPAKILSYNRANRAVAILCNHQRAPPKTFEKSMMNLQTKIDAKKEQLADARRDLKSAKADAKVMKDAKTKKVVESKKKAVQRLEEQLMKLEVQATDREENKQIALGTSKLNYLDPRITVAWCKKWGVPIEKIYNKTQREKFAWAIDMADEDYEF
Briefly: Inhibition of human topoisomerase 1 at 20 uM relative to control. An outline of the steps:
as §2

The target of assay [4] is T1, DNA topoisomerase 1 (Homo sapiens). Briefly: Inhibition of human topoisomerase 1 at 100 uM relative to control. An outline of the steps:
as §2

Sequence of Procathepsin L (P07711 whole entry): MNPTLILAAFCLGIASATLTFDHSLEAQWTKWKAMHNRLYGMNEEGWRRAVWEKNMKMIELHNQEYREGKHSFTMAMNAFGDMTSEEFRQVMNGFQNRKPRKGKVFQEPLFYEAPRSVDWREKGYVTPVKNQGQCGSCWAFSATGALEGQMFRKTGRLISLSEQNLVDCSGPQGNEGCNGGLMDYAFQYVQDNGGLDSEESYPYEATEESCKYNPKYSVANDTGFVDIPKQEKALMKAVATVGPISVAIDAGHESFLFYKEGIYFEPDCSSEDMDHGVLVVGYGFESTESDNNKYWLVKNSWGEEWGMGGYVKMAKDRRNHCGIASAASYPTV
Sequence of DNA topoisomerase 2-alpha (Homo sapiens) (P11388 whole entry): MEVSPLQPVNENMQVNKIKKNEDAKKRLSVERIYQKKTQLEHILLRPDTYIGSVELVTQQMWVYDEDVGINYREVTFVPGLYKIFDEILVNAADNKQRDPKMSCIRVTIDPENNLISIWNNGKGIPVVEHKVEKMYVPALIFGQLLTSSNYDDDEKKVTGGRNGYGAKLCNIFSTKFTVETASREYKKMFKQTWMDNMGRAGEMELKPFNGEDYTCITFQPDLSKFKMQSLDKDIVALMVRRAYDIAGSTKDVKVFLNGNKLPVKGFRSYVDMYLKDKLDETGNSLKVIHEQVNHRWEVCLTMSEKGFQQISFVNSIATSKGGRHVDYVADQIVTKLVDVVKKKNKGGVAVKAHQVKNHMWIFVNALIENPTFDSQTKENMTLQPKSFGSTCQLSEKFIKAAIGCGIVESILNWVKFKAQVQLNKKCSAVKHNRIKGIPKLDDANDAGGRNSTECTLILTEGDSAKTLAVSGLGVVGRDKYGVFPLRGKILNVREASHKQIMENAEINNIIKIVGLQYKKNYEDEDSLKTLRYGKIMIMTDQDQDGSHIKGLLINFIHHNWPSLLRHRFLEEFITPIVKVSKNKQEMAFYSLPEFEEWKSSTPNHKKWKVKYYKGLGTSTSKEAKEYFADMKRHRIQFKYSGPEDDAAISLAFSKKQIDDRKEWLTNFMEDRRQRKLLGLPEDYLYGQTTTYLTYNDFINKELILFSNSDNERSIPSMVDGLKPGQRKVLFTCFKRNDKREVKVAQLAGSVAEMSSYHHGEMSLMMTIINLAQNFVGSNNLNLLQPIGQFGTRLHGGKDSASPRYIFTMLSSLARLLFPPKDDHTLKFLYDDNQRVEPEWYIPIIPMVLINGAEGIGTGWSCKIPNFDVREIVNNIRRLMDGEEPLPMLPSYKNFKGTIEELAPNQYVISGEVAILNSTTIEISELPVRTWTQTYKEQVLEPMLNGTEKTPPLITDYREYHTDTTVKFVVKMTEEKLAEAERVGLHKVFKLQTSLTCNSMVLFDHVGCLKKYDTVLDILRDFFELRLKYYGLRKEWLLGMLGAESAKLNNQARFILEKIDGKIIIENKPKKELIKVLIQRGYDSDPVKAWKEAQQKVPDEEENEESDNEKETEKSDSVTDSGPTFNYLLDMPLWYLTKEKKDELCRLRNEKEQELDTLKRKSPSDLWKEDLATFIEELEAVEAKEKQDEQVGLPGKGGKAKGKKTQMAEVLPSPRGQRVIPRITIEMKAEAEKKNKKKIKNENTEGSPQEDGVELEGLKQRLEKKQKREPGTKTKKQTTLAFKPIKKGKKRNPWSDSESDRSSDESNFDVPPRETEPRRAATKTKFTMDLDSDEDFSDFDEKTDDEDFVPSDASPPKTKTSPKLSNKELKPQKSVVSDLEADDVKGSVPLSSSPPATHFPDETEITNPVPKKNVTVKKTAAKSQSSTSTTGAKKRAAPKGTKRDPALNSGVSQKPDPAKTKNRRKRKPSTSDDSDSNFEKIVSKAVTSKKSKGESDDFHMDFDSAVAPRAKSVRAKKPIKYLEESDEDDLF

For `O=C(/C=C/c1ccc(N2CCCC2)cc1)c1ccc([N+](=O)[O-])cc1`, the concentration for half-maximal inhibition (IC50) (as a rule, the concentration that gives 50% inhibition) is > 25 µM in the assay on SNU-638, 21.3 µM in the assay on T47D, 9.42 µM at Procathepsin L and 29 µM against Cathepsin B. The inhibition (as a rule, the drop in the measured response relative to a control, in per cent) in assay [1] was found to be 15.3%; in assay [2] it was 96.1%; in assay [3], 77.6%; in assay [4], 91.1%.

For the molecule `O=C(/C=C/c1ccc(F)cc1)c1ccc(O)cc1O`, the IC50 was 9.43 µM in the assay on SNU-638, 8.31 µM with T47D, > 100 µM against Procathepsin L and > 100 µM on Cathepsin B. Also, the inhibition is 12.6% in assay [1], 42.2% in assay [2], 56.7% in assay [3] and 80.2% in assay [4].

In the case of `O=C(/C=C/c1ccc(N2CCCC2)cc1)c1ccc(F)cc1`, the IC50 with SNU-638 was > 25 µM; in the assay with T47D, > 25 µM; against Procathepsin L it was 56.5 µM; against Cathepsin B, 54.3 µM. Besides, the inhibition in assay [2] stood at 0%; in assay [3] it was 73.1%; in assay [4], 90.6%.

As for `COc1ccc(/C=C/C(=O)c2ccc(O)cc2)cc1Br`, the half-maximal inhibitory concentration (IC50) is 29.8 µM on Procathepsin L and > 100 µM against Cathepsin B. Besides, the inhibition in assay [2] came to 1.2%; in assay [3], 6.6%; in assay [4], 24.8%.

As to `COc1ccc(/C=C/C(=O)c2ccc(O)cc2O)cc1Br`, the concentration for half-maximal inhibition (IC50) in the assay on SNU-638 is 2.89 µM; with T47D it was 1.05 µM; at Procathepsin L it was 67.5 µM; against Cathepsin B, > 100 µM. For the same molecule, the inhibition in assay [2] came out at 2.4%; in assay [3], 8.2%; in assay [4] it was 73.2%.

Take `COc1ccc(C(=O)/C=C/c2ccc(F)cc2)c(O)c1`: the IC50 in the assay with SNU-638 is 18.4 µM; in the assay with T47D it was 21.9 µM; on Procathepsin L it was 98.7 µM; at Cathepsin B, > 100 µM. The inhibition in assay [2] came to 0%; in assay [3], 60%; in assay [4] it was 81.2%.

On to `COc1cc(O)ccc1/C=C/C(=O)c1ccc(O)cc1` [ECHINATIN], for which the IC50 in the assay on SNU-638 came to 10.4 µM; in the assay with T47D, 12.1 µM; against Procathepsin L it was 30.3 µM; against Cathepsin B, 57.7 µM. For the same molecule, the inhibition in assay [2] is 1.6%; in assay [3] it was 2.1%; in assay [4], 88.9%.

For `O=C(/C=C/c1ccc(N2CCCC2)cc1)c1ccc(O)cc1`, the IC50 in the assay on SNU-638 was 0.62 µM; with T47D it was 1.37 µM; at Procathepsin L, 3.15 µM; at Cathepsin B, 1.81 µM. For the same molecule, the inhibition turned out to be 19.1% in assay [1], 96.8% in assay [2], 60% in assay [3] and 74.7% in assay [4].

As for `COc1cc(O)ccc1/C=C/C(=O)c1ccc(NC(C)=O)cc1`, the IC50 with SNU-638 came out at 17.4 µM; with T47D, 12.3 µM; at Procathepsin L, 39.3 µM; at Cathepsin B, 46.8 µM. Besides, the inhibition in assay [2] was determined as 0%; in assay [3] it was 17.3%; in assay [4], 100%.

Consider `O=C(/C=C/c1ccc(F)cc1)c1ccc(O)cc1`, for which the IC50 in the assay on SNU-638 is 5.54 µM; in the assay on T47D, 13.8 µM; on Procathepsin L it was > 100 µM; at Cathepsin B, > 100 µM. Besides, the inhibition in assay [2] is 0%; in assay [3], 18%; in assay [4] it was 50.9%.

For the molecule `COc1ccc(/C=C/C(=O)c2ccco2)cc1Br`, the IC50 was 4.29 µM with SNU-638, 10.9 µM with T47D, > 100 µM against Procathepsin L and > 100 µM against Cathepsin B. The inhibition worked out at 0% in assay [1], 24.7% in assay [2], 8.8% in assay [3] and 92% in assay [4].

On to `COc1cc(O)ccc1/C=C/C(=O)c1ccc(N)cc1`, for which the figures for the IC50 against Procathepsin L and against Cathepsin B were 32.9 µM and 76.5 µM, respectively. The inhibition in assay [2] is 0%; in assay [4] it was 0.8%.

As for `COc1ccc(/C=C/C(=O)c2cccs2)cc1Br`, the half-maximal inhibitory concentration (IC50) in the assay on SNU-638 is 16.6 µM; with T47D, 21.9 µM; at Procathepsin L, > 100 µM; against Cathepsin B, > 100 µM. Moreover, the inhibition came out at 5.8% in assay [2], 2.1% in assay [3] and 74.4% in assay [4].

For `O=C(/C=C/c1ccc(N2CCCC2)cc1)c1ccc(O)cc1O`, the IC50 is 5.77 µM in the assay with SNU-638, 6.99 µM in the assay on T47D, 4.72 µM on Procathepsin L and 28.7 µM against Cathepsin B. For the same molecule, the inhibition in assay [2] was 0%; in assay [3], 64.4%; in assay [4], 87.1%.

`CC[C@@]1(O)C(=O)OCc2c1cc1n(c2=O)Cc2cc3ccccc3nc2-1` [CAMPTOTHECIN]: the IC50 was determined as 0.28 µM in the assay on SNU-638 and 0.07 µM in the assay with T47D.

Take `COc1cc(O)ccc1C(=O)/C=C/c1ccc(F)cc1`: the IC50 is > 25 µM in the assay on SNU-638, > 25 µM in the assay on T47D, 91.2 µM on Procathepsin L and > 100 µM at Cathepsin B. Besides, the inhibition is 0% in assay [2], 61.6% in assay [3] and 86.1% in assay [4].

Turning to `COc1cc([C@@H]2c3cc4c(cc3[C@@H](O[C@@H]3O[C@@H]5CO[C@@H](C)O[C@H]5[C@H](O)[C@H]3O)[C@H]3COC(=O)[C@H]23)OCO4)cc(OC)c1O` [ETOPOSIDE], the IC50 with SNU-638 came to 2.57 µM; in the assay on T47D, 4.98 µM.

In the case of `COc1ccc(C(=O)/C=C/c2ccc(OC)c(Br)c2)c(O)c1`, the IC50 against Procathepsin L is 45.3 µM; against Cathepsin B, > 100 µM. The inhibition in assay [2] was determined as 1%; in assay [3], 3.8%; in assay [4], 5%.

As for `COc1cc(O)ccc1/C=C/C(=O)c1ccc(F)cc1`, the IC50 was 6.3 µM in the assay with SNU-638, 8.51 µM in the assay on T47D, 73.2 µM against Procathepsin L and 95.1 µM at Cathepsin B. The inhibition in assay [2] turned out to be 0.7%; in assay [3], 9.5%; in assay [4], 95.8%.

Turning to `COc1ccc(/C=C/C(=O)c2ccc(F)cc2)cc1Br`, the IC50 is > 25 µM in the assay with SNU-638, > 25 µM in the assay on T47D, > 100 µM on Procathepsin L and > 100 µM at Cathepsin B. Further, the inhibition came to 0% in assay [1], 48.7% in assay [2], 20.1% in assay [3] and 76.5% in assay [4].

For the molecule `COc1cccc2c1C(=O)c1c(O)c3c(c(O)c1C2=O)C[C@@](O)(C(=O)CO)C[C@@H]3O[C@H]1C[C@H](N)[C@H](O)[C@H](C)O1` [DOXORUBICIN], the IC50 in the assay on SNU-638 came to 0.84 µM; in the assay with T47D it was 2.91 µM.
